Each block holds one compound with its values, some of them ahead of it.
Tests used:
Thalamus [1] = test: Biodistribution in FVB Mdr1a/Mdr1b deficient mouse thalamus assessed as tritiated drug level at 150 uM perfusion after 30 mins by capillary depletion assay; type: ADME, organism-based; settings: in vivo, other, 0.5 h
Procedure, shortened: (§1)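 The method compared multiple-time CNS uptake in Mdr1a/Mdr1b+/+ and –/– FVB male mice (about 25 g; genotype confirmed by PCR). […] Regional dpm/g was expressed relative to plasma (RTissue%). 3-4 mice per point. Genotypes were compared by Student's t test.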

Thalamus [2] = test: Biodistribution in BALB/c mouse thalamus assessed as tritiated drug level at 150 uM perfusion after 10 mins by capillary depletion assay in presence of phenylarsine ocide; type: ADME, organism-based; settings: in vivo, other
Procedure, shortened: (§2)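 BALB/c mice were perfused in situ via the heart at 5 ml/min. A 10-min preperfusion used either 150 µM phenylarsine oxide in 0.05% DMSO (final) or a 0.05% DMSO control. […] Brain regions were sampled and counted by liquid scintillation. Results are RTissue% as mean ± SEM.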

Hypothalamus [3] = test: Biodistribution in wild type FVB Mdr1a/Mdr1b positive mouse hypothalamus assessed as tritiated drug level at 150 uM perfusion after 30 mins by capillary depletion assay; type: ADME, organism-based; settings: in vivo, other, 0.5 h; procedure, shortened: as §1
[4] = Biodistribution in perfused wild type FVB Mdr1a/Mdr1b positive mouse choroid plexus assessed as tritiated drug level after 30 mins relative to control; type: ADME, organism-based; settings: in vivo, 0.5 h
Procedure, shortened: (§3)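 Mice were perfused with artificial plasma for 4 min, then decapitated. The IVth ventricle choroid plexus was excised and preincubated 10 min in artificial CSF at 37°C. […] BALB/c tissue also received 150 µM phenylarsine oxide in 0.05% DMSO, or 0.05% DMSO alone.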

[5] = Biodistribution in wild type FVB Mdr1a/Mdr1b positive mouse pituitary gland assessed as tritiated drug level at 150 uM perfusion after 30 mins by capillary depletion assay; type: ADME, organism-based; settings: in vivo, other, 0.5 h; procedure, shortened: as §1
[6] = Biodistribution in perfused BALB/c mouse choroid plexus assessed as tritiated drug level after 2.5 mins in presence of DMSO relative to control; type: ADME, organism-based; settings: in vivo; procedure, shortened: as §3
[7] = Biodistribution in FVB Mdr1a/Mdr1b deficient mouse caudate putamen assessed as tritiated drug level at 150 uM perfusion after 30 mins by capillary depletion assay; type: ADME, organism-based; settings: in vivo, other, 0.5 h; procedure, shortened: as §1
[8] = Biodistribution in perfused FVB Mdr1a/Mdr1b deficient mouse choroid plexus assessed as tritiated drug level after 30 mins relative to control; type: ADME, organism-based; settings: in vivo, 0.5 h; procedure, shortened: as §3
[9] = Biodistribution in perfused FVB Mdr1a/Mdr1b deficient mouse choroid plexus assessed as tritiated drug level after 2.5 mins relative to control; type: ADME, organism-based; settings: in vivo; procedure, shortened: as §3
[10] = Biodistribution in perfused BALB/c mouse choroid plexus assessed as tritiated drug level after 2.5 mins in presence of phenylarsine oxide relative to control; type: ADME, organism-based; settings: in vivo; procedure, shortened: as §3
Hypothalamus [11] = test: Biodistribution in FVB Mdr1a/Mdr1b deficient mouse hypothalamus assessed as tritiated drug level at 150 uM perfusion after 30 mins by capillary depletion assay; type: ADME, organism-based; settings: in vivo, other, 0.5 h; procedure, shortened: as §1
[12] = Biodistribution in wild type FVB Mdr1a/Mdr1b positive mouse pineal gland assessed as tritiated drug level at 150 uM perfusion after 30 mins by capillary depletion assay; type: ADME, organism-based; settings: in vivo, other, 0.5 h; procedure, shortened: as §1
Cerebellum = test: Biodistribution in FVB Mdr1a/Mdr1b deficient mouse cerebellum assessed as tritiated drug level at 150 uM perfusion after 30 mins by capillary depletion assay; type: ADME, organism-based; settings: in vivo, other, 0.5 h; procedure, shortened: as §1
[13] = Biodistribution in FVB Mdr1a/Mdr1b deficient mouse frontal cortex assessed as tritiated drug level at 150 uM perfusion after 30 mins by capillary depletion assay; type: ADME, organism-based; settings: in vivo, other, 0.5 h; procedure, shortened: as §1
[14] = Biodistribution in perfused wild type FVB Mdr1a/Mdr1b positive mouse choroid plexus assessed as tritiated drug level after 2.5 mins relative to control; type: ADME, organism-based; settings: in vivo; procedure, shortened: as §3
[15] = Biodistribution in wild type FVB Mdr1a/Mdr1b positive mouse brain 4th ventricle choroid plexus assessed as tritiated drug level at 150 uM perfusion after 30 mins by capillary depletion assay; type: ADME, organism-based; settings: in vivo, other, 0.5 h; procedure, shortened: as §1
[16] = Biodistribution in wild type FVB Mdr1a/Mdr1b positive mouse caudate putamen assessed as tritiated drug level at 150 uM perfusion after 30 mins by capillary depletion assay; type: ADME, organism-based; settings: in vivo, other, 0.5 h; procedure, shortened: as §1
Mus musculus = species on record: Mus musculus; test: Drug uptake in BALB/c mouse assessed as tritiated drug level at 5 ml/min perfusion after 10 min relative to [14C]sucrose; type: ADME, organism-based; settings: in vivo, other
[17] = Biodistribution in FVB Mdr1a/Mdr1b deficient mouse choroid plexus assessed as tritiated drug level at 150 uM perfusion after 30 mins by capillary depletion assay; type: ADME, organism-based; settings: in vivo, other, 0.5 h; procedure, shortened: as §1
[18] = Biodistribution in perfused FVB Mdr1a/Mdr1b deficient mouse choroid plexus assessed as drug accumulation after 2.5 mins; type: ADME, organism-based; settings: in vivo; procedure, shortened: as §3
[19] = Protein binding in human plasma assessed as tritiated drug level; type: ADME, cell-free; settings: read-out: PPB (converted)
Procedure, shortened: (§4)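 [3H]suramin (0.14 µCi) was dissolved in 0.7 ml of warmed artificial plasma, mouse plasma, or reconstituted human plasma. Binding was measured by centrifugal ultrafiltration. Mouse plasma came from heparinized cardiac blood of male FVB mice, spun at 5,400 x g for 10 min. Human plasma was lyophilized citrated plasma. Protein retention by the filter was checked by the Lowry method.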

[20] = Protein binding in mouse plasma assessed as tritiated drug level; type: ADME, cell-free; settings: read-out: PPB (converted); procedure, shortened: as §4
[21] = Biodistribution in perfused BALB/c mouse choroid plexus assessed as drug accumulation after 2.5 mins in presence of DMSO; type: ADME, organism-based; settings: in vivo; procedure, shortened: as §3
[22] = Biodistribution in wild type FVB Mdr1a/Mdr1b positive mouse choroid plexus assessed as tritiated drug level at 150 uM perfusion after 30 mins by capillary depletion assay; type: ADME, organism-based; settings: in vivo, other, 0.5 h; procedure, shortened: as §1
[23] = Biodistribution in BALB/c mouse choroid plexus assessed as tritiated drug level at 150 uM perfusion after 10 mins by capillary depletion assay in presence of DMSO; type: ADME, organism-based; settings: in vivo, other; procedure, shortened: as §2
[24] = Biodistribution in perfused BALB/c mouse choroid plexus assessed as drug accumulation after 2.5 mins in presence of phenylarsine oxide; type: ADME, organism-based; settings: in vivo; procedure, shortened: as §3
[25] = Biodistribution in perfused wild type FVB Mdr1a/Mdr1b positive mouse choroid plexus assessed as drug accumulation after 30 mins; type: ADME, organism-based; settings: in vivo, 0.5 h; procedure, shortened: as §3
[26] = Partition coefficient of the compound; settings: octanol/water
[27] = Protein binding in artificial plasma assessed as tritiated drug level; type: ADME, cell-free; settings: read-out: PPB (converted); procedure, shortened: as §4
[28] = Biodistribution in BALB/c mouse pineal gland assessed as tritiated drug level at 5 ml/min perfusion after 30 min; type: ADME, organism-based; settings: in vivo, other, 0.5 h
Procedure, shortened: (§5)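 BALB/c mice were anesthetized (medetomidine 2 mg/kg, ketamine 150 mg/kg), heparinized, and perfused via the left ventricle at 5 ml/min with oxygenated artificial plasma (Krebs-Henseleit base, 1 g/liter BSA, 37°C). […] Tissue dpm/g was expressed as % of plasma dpm/ml (RTissue%). 3-4 mice per point.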

[29] = Biodistribution in FVB Mdr1a/Mdr1b deficient mouse pituitary gland assessed as tritiated drug level at 150 uM perfusion after 30 mins by capillary depletion assay; type: ADME, organism-based; settings: in vivo, other, 0.5 h; procedure, shortened: as §1
[30] = Biodistribution in perfused wild type FVB Mdr1a/Mdr1b positive mouse choroid plexus assessed as drug accumulation after 2.5 mins; type: ADME, organism-based; settings: in vivo; procedure, shortened: as §3
[31] = Biodistribution in BALB/c mouse pituitary gland assessed as tritiated drug level at 5 ml/min perfusion after 30 min; type: ADME, organism-based; settings: in vivo, other, 0.5 h; procedure, shortened: as §5
[32] = Biodistribution in FVB Mdr1a/Mdr1b deficient mouse pineal gland assessed as tritiated drug level at 150 uM perfusion after 30 mins by capillary depletion assay; type: ADME, organism-based; settings: in vivo, other, 0.5 h; procedure, shortened: as §1
[33] = Biodistribution in perfused FVB Mdr1a/Mdr1b deficient mouse choroid plexus assessed as drug accumulation after 30 mins; type: ADME, organism-based; settings: in vivo, 0.5 h; procedure, shortened: as §3
[34] = Biodistribution in BALB/c mouse 4th ventricle choroid plexus assessed as tritiated drug level at 5 ml/min perfusion after 30 min; type: ADME, organism-based; settings: in vivo, other, 0.5 h; procedure, shortened: as §5

Drug uptake (Thalamus [1]): 3.4% | Drug uptake (Hypothalamus [3]): 2.2% | Drug uptake [4]: 2.1% | Drug uptake [5]: 80.4% | Drug uptake [6]: 0.7% | Drug uptake [7]: 2.5% | Drug uptake [8]: 2.6% | Drug uptake [9]: 1.8% | Drug uptake [10]: 1.6% | Drug uptake (Hypothalamus [11]): 5.8% | Drug uptake [12]: 54.4% | Drug uptake (Cerebellum): 2.5% | Drug uptake [13]: 2.5% | Drug uptake [14]: 0.9% | Drug uptake [15]: 83.2% | Drug uptake [16]: 1.1% | Drug uptake (Mus musculus): 1.56%
SMILES: OC[C@H]1O[C@@](CO)(O[C@H]2O[C@H](CO)[C@@H](O)[C@H](O)[C@H]2O)[C@@H](O)[C@@H]1O [SUCROSE]
Activity (Thalamus [2]): 2.2%

Drug uptake [17]: 97% | Drug uptake [18]: 10.9% | fraction unbound [19]: 0.006 | Drug uptake [4]: 27.2% | fraction unbound [20]: 0.03 | Drug uptake [21]: 6.7% | Drug uptake [22]: 100% | Drug uptake [23]: 99.4% | Drug uptake [5]: 46% | Drug uptake [6]: 7.4% | Drug uptake [24]: 11.4% | Drug uptake [8]: 29.3% | Drug uptake [9]: 12.5% | Drug uptake [25]: 25.3% | Drug uptake [10]: 13% | partition coefficient [26]: 0.00023 | fraction unbound [27]: 0.047 | Drug uptake [28]: 388% | Drug uptake [29]: 57% | Drug uptake [12]: 263% | Drug uptake [30]: 8.6% | Drug uptake [31]: 39% | Drug uptake [14]: 9.5% | Drug uptake [32]: 437% | Drug uptake [33]: 26.6% | Drug uptake [34]: 163%
SMILES: Cc1ccc(C(=O)Nc2ccc(S(=O)(=O)O)c3cc(S(=O)(=O)O)cc(S(=O)(=O)O)c23)cc1NC(=O)c1cccc(NC(=O)Nc2cccc(C(=O)Nc3cc(C(=O)Nc4ccc(S(=O)(=O)O)c5cc(S(=O)(=O)O)cc(S(=O)(=O)O)c45)ccc3C)c2)c1 [SURAMIN]
